The record followed here is ChEMBL document CHEMBL4382210, “Identification of novel benzothiopyranone compounds against Mycobacterium tuberculosis through scaffold morphing from benzothiazinones” (Eur J Med Chem, 2018).

Bounds are passed on as bounds.

In series [1] the test system is Vero. Nature of the series: Cytotoxicity against African green monkey Vero cells assessed as reduction in cell viability after 48 hrs by MTT assay. Type of series: cell-based. The following applies: Chlorocebus sabaeus. The gist of the method: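 Vero or HepG2 cells in RPMI1640 with 10% FBS at 37 °C, 5% CO2, seeded at 4×10^5 cells/mL. Threefold dilutions at 64–0.26 µg/mL final for 48 h. Cells then washed with HBSS, MTT added for 4 h, absorbance read at 492 nm. IC50 taken relative to untreated control.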

Series [2] is described as follows: Metabolic stability in human liver microsomes assessed as parent compound remaining at 1 uM measured after 30 mins in presence of NADPH by LC-MS/MS analysis. Type of series: ADME, Microsome. The following applies: read-out: Stability. The gist of the method:
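Male CD-1 mouse or pooled human liver microsomes (1 mg/mL protein), compound at 1 µM, 37 °C. Reaction started with 1 mM NADPH and quenched with cold ACN/MeOH containing internal standard. Parent remaining measured by LC-MS/MS; the 30-min value is normalised to time zero.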

A short description of series [3]: Inhibition of Mycobacterium tuberculosis DprE1 expressed in Escherichia coli BL21(DE3) by fluorescence based assay. The gist of the method:
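Buffer: 50 mM Hepes pH 7.5, 100 mM NaCl, 1.5% DMSO, 100 µM Tween-20, 2 µM FAD, 50 µM resazurin. DprE1 (1 µM) with 1 mM FPR at 30 °C across inhibitor concentrations. Resorufin formation followed by fluorescence (ex 530/em 595 nm).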

Series [4] concerns the target Cytochrome P450 2C19 (Homo sapiens, UniProt P33261). The series is described as follows: Inhibition of CYP2C19 in human liver microsomes after 20 mins by LC-MS/MS analysis. Type of series: ADME. The gist of the method: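 Compound at 0.1–50 µM incubated 20 min with human liver microsomes (0.2 mg/mL) and the CYP isoform, alongside isoform-specific probe substrates. Substrate remaining measured by LC-MS/MS at each concentration to derive IC50.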
Background: Liver microsomes are vesicles of endoplasmic reticulum, rich in cytochrome P450 enzymes.

The nature of series [5]: Half life in CD-1 mouse hepatocytes assessed per million cells at 1 uM incubated up to 120 mins by LC-MS/MS analysis. Type of series: ADME, cell-based, Hepatocyte. Summed up: (§1)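 Pooled male CD-1 mouse or pooled human hepatocytes at 1 million cells/mL final, compound at 1 µM. Incubated at 37 °C in a CO2 incubator with shaking (~100 rpm). Samples taken at 0, 15, 30, 60, 90 and 120 min and quenched with cold ACN/MeOH containing internal standard. Parent compound remaining measured by LC-MS/MS.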

Series [6] is described as follows: Intrinsic clearance in human hepatocytes assessed per million cells at 1 uM incubated up to 120 mins by LC-MS/MS analysis. Type of series: ADME, cell-based, Hepatocyte. The following applies: read-out: CLH. The gist of the method:
as §1

Series [7] is described as follows: Acute toxicity in po dosed BALB/C mouse assessed as mortality administered as single dose measured during 7 days observation period. Type of series: organism-based. The following applies: in vivo. Summed up:
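Female Balb/c mice (18–21 g), ten animals, given one oral dose of 2 g/kg. Survivors counted after 7 days of observation.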

A short description of series [8]: Tmax in BALB/C mouse at 25 mg/kg, po by LC/TSQ quantum access mass spectrometry. The following applies: in vivo. Type of series: ADME, organism-based. Summed up: (§2)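 Male Balb/c mice (22–23 g), three per route. Single dose of 25 mg/kg p.o. (2.5 mg/mL in 0.5% carboxymethyl cellulose + 0.5% Tween 80) or 10 mg/kg i.v. (2.0 mg/mL in 20% HP-β-CD with 4 mol/L HCl). Blood sampled 5, 15, 30 min, 1, 2, 4, 7, 24 h. Plasma extracted with acetonitrile plus terfenadine internal standard, then LC-MS/MS on a C18 column. F = (AUCpo×dose_iv)/(AUCiv×dose_po).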

A short description of series [9]: AUC (0 to 24 hrs) in BALB/C mouse at 10 mg/kg, iv by LC/TSQ quantum access mass spectrometry. The note with it: in vivo. Further details: time < 24 hr, dose 10 mg/kg, route intravenous. Type of series: ADME, organism-based. The gist of the method: as §2
Series [10] is described as follows: MRT (0 to infinity) in BALB/C mouse at 10 mg/kg, iv by LC/TSQ quantum access mass spectrometry. Type of series: ADME, organism-based. The following applies: in vivo. The gist of the method: as §2
Series [11] is described as follows: Clearance in BALB/C mouse at 10 mg/kg, iv by LC/TSQ quantum access mass spectrometry. Type of series: ADME, organism-based. The note with it: in vivo. The gist of the method: as §2

Sequence of Cytochrome P450 2C19 (P33261 whole entry, canonical isoform): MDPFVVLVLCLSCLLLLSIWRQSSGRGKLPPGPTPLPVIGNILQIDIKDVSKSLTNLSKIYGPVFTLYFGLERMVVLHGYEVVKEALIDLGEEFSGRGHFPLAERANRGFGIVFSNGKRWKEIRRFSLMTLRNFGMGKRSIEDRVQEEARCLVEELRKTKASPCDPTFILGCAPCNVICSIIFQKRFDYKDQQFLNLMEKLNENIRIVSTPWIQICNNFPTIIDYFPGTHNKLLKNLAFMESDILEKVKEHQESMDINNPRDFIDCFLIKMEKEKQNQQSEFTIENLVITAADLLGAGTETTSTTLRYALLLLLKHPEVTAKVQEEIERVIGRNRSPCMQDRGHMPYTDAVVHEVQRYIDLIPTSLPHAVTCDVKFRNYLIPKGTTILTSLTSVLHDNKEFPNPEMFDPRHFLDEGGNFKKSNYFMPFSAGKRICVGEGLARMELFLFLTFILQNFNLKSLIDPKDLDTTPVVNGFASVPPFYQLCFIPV

On to `O=c1cc(N2CCN(CC3CCCCC3)CC2)sc2c([N+](=O)[O-])cc(C(F)(F)F)cc12`, for which the IC50 is over 64 µg/mL in [1], 4.53 µM in [3] and over 50 µM in [4]. Besides, in series [2], the remaining at 0.5 h, 1 µM is 66.7%. The half-life at 1 µM in series [5] came to 7.7 h. The hepatocyte CLint at 1 µM in series [6] came out at 3.1 µL/min/1e6 cells. Also, the LD50 at 168 h in [7] was over 2000 mg/kg. Further, the Tmax in [8] is 0.5 h. In addition, the area under the curve AUC(0-t) at 24 h in series [9] stood at 4950 ng·h/mL. Also, in series [10], the MRT inf came to 4.91 h. Besides, in series [11], the clearance is 32.3 mL/min/kg.

The IC50 is the concentration at which inhibition is half-maximal. In general, half-life refers to the time needed for the level to fall by half in the phase considered. By LD50 is commonly meant the dose expected to kill half of the subjects tested. For orientation: Tmax means the time at which the peak concentration occurs. As usually defined, the AUC(0-t) is the area under the concentration-time curve up to a stated or last time point. As usually defined, the MRT inf is a mean duration of stay, worked out from the concentration-time curve. Usually clearance stands for the volume of plasma or blood freed of the substance per unit of time.
